Compound activity deposited in PubChem BioAssay by Johns Hopkins Ion Channel Center.
Compounds with a hit are over-represented: about 2.9% of the library has one in this group of screens.
TRPC6 inhibitor – mouse TRPC6 channel inhibitors, primary screen, cell-based, HEK293, membrane potential dye. B-score at 10 µM. Short transient receptor potential channel 6 (Mus musculus), Q61143. AID 2553, 2010. ACh-evoked depolarization; active compounds read low. 310,000 compounds, 1.1% hits;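 active means B-score under library mean minus 3 SD, initial fluorescence not abnormally high, positive integrated signal ratio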;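 further: B-score derived from integrated fluorescence ratio over the kinetic read; more negative B-score means stronger inhibition of depolarization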
TRPC4 agonist – activators of mouse TRPC4 channel, primary screen, Fluo4 calcium, HEK293 TRPC4beta/mu-opioid cells. Short transient receptor potential channel 4 (Mus musculus), Q9QUQ5. Fluo4 calcium fluorescence; active compounds read high. B-score at 10 µM. 310,000 compounds, 0.49% hits. AID 2237, 2010;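 active means B-score above 5 SD of library B-scores, and initial fluorescence ratio not above library mean plus 5 SD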;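 further: positive B-score marks a calcium rise read as TRPC4 activation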
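Material: HEK293 stable line with TRPC4beta plus mu-opioid receptor; technique: Fluo4 calcium-sensitive dye fluorescence, kinetic, 1 Hz baseline; timing: Fluo4 dye loading 45 min at room temperature, 110 s recording; controls: assay buffer as low control, maximal DAMGO as high control; read-out: integrated baseline-normalised fluorescence ratio, converted to per-well B score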
TRPC6 activator – mouse TRPC6 channel activators, primary screen, cell-based, HEK293, membrane potential dye; HEK293-TRPC6 membrane potential dye fluorescence; active compounds read high; B-score at 10 µM; 310,000 compounds, 0.13% hits; AID 2550, 2010;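 active means B-score of the integrated fluorescence ratio above library mean plus 3 SD, and starting fluorescence ratio within library mean plus 5 SD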;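 further: higher score means more depolarization so channel activation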
Kir21 inh – inhibitors of mouse Kir2.1 inward-rectifier potassium channel; Inward rectifier potassium channel 2 (Mus musculus), P35561; HEK293-Kir2.1, FluxOR thallium flux fluorescence; active compounds read low; B-score at 10 µM; 310,000 compounds, 0.85% hits;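 active means fluorescence ratio B-score at or below minus 3 SD of library scores, with starting-brightness B-score within 2 SD, cut at about -4.2 in these data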;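 further: channel flux triggered by added potassium and thallium sulfate stimulus; B-score of peak minus minimum fluorescence over baseline after thallium stimulus; more negative B-score means stronger Kir2.1 block with less thallium influx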
Target sequence (P35561 whole entry, looked up): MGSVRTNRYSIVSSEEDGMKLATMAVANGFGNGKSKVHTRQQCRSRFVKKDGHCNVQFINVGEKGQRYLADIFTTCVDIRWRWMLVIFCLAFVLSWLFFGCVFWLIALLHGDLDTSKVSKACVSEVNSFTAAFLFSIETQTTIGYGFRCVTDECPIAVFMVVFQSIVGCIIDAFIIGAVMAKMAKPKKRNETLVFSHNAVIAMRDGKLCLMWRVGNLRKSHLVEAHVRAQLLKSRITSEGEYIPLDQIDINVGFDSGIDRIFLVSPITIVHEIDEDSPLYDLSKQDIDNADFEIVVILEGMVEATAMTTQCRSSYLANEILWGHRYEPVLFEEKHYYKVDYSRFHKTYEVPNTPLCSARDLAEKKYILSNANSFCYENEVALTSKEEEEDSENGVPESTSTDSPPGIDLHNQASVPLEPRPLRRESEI
TRPC4 potent – positive allosteric modulators of TRPC4, primary screen, cell-based, mouse TRPC4beta, HEK293 mu-opioid, Fluo-4 calcium | DAMGO EC20, Fluo-4 Ca2+ flux; active compounds read high | B-score at 10 µM | Short transient receptor potential channel 4 (Mus musculus), Q9QUQ5 | 310,000 compounds, 0.42% hits;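 active means B-score of calcium response area above 5 SD of library B-scores, with initial fluorescence ratio within 5 SD of library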
TRPC4 inh – inhibitors of mouse TRPC4 channel, primary screen, Fluo4 calcium, HEK293 TRPC4beta/mu-opioid cells. DAMGO-evoked Fluo4 calcium flux; active compounds read low. Short transient receptor potential channel 4 (Mus musculus), Q9QUQ5. B-score at 10 µM. AID 2247, 2010. 300,000 compounds, 0.39% hits;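 active means B-score over 3 SD under the library average, no early fluorescence shift, positive overall ratio signal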
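Assay system: HEK293 cells with stable TRPC4beta plus mu-opioid receptor expression; Probe or stimulus: DAMGO in two steps, submaximal then maximal; Dosing: single-point compound dosing; Measured by: Fluo4 calcium-dye fluorescence, kinetic read; Read-out basis: B score from integrated Fluo4 fluorescence ratio.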
A number is an active result; n = inactive.

SMILES	TRPC6 inhibitor	TRPC4 agonist	TRPC6 activator	Kir21 inh	TRPC4 potent	TRPC4 inh
CCC(=O)c1ccc(N2CCN(C(=O)c3ccccc3F)CC2)c(F)c1	n	n	n	n	n	n
O=C(Nc1cc(S(=O)(=O)N2CCCCC2)ccc1O)c1ccccc1NS(=O)(=O)c1ccc(F)c(F)c1	n	n	n	n	n	n
Cc1cccc(Cc2c(C)nc3c(C(=O)NCc4ccco4)cnn3c2C)c1	n	n	n	n	97	n
O=C(c1ccc(Cl)c(Cl)c1)N(Cc1ccco1)c1ccc(O)cc1	n	n	n	-4.3	n	-7
COc1ccc(C2CC(c3ccc4ccccc4c3)=NN2C(=O)CNC2CCCCC2)cc1 (configuration not stated)	n	n	n	n	n	n
CN(C)CCCN(C(=O)c1ccc(S(=O)(=O)N2CCOCC2)cc1)c1nc2ccc(F)cc2s1	n	57	n	n	n	n
CCN1CCCC1CNC(=O)c1cc2c(OC)cccc2[nH]1 (configuration not stated)	n	154	n	n	n	n
CCOc1ccc(NC(=O)CCC(=O)c2ccc(OC)cc2)cc1	n	n	n	n	n	n
CC(C)OC(=O)C(C)(C)Oc1ccc(C(=O)c2ccc(Cl)cc2)cc1	n	n	n	n	n	n
CCN1CCCC1CNC(=O)c1cc2c(OC)c(OC)c(OC)cc2[nH]1 (configuration not stated)	n	n	n	n	n	n
COc1cccc(-n2nc(C#N)c(Cl)cc2=O)c1	n	n	n	-4.6	n	n
Cc1c(C#N)c(N)c(C(=O)c2ccccc2)n1Cc1ccccc1	n	n	n	-5.2	n	n
O=c1c2cc(Cl)ccc2nc(-c2ccc([N+](=O)[O-])cc2)n1O	n	45	n	n	n	n
O=C(COC(=O)c1cccc([N+](=O)[O-])c1)c1ccc2c(c1)OCO2	n	n	n	n	n	-7
CCCOc1ccc(C(=O)NNC(=S)NC(C)=O)cc1	n	n	n	n	n	n
CN1CCN(c2ccc(Cl)cc2NC(=O)CC2OC(=O)c3ccccc32)CC1 (configuration not stated)	n	n	n	n	23	n
CCn1c(=O)[nH]c(=O)c2c(N)c(C(=O)c3cc(F)ccc3F)sc21	n	n	n	n	10	n
O=C(c1ccc([N+](=O)[O-])s1)N1CCN(c2cccc(Cl)c2)CC1	n	n	n	n	n	-6
COc1cc(/C=C2\C(=N)N3N=CSC3=NC2=O)ccc1OS(=O)(=O)c1ccccc1	n	n	n	n	n	n
COc1ccc(C(=O)NC(=S)NNC(=O)c2cccnc2)cc1	n	n	n	n	n	n
CN(C)CCCN(C(=O)c1ccc2c(c1)CCCC2)c1nc2ccc(Cl)cc2s1	n	n	n	-4.28	n	n
CCOC(=O)c1cnc2c(C)cc(Cl)cc2c1NCCCN1CCOCC1	n	n	n	n	n	n
CC1CC(C)CN(C(=O)CNC(=O)c2ccc3ccccc3c2)C1 (configuration not stated)	n	n	n	n	n	n
CSc1ccc(S(=O)(=O)N2CCC(C(=O)NCc3ccccn3)CC2)cc1	n	n	n	n	n	n
CCCN(CCC)CCCNC(=S)Nc1ccc2nc3n(c(=O)c2c1)CCCCC3	n	n	n	n	14	n
SMILES	TRPC6 inhibitor	TRPC4 agonist	TRPC6 activator	Kir21 inh	TRPC4 potent	TRPC4 inh
COc1ccccc1NC(=O)C1(c2ccccc2)CCCC1	n	n	n	n	13	n
C/C(=N\NC(=O)Cn1nnc2ccccc21)c1ccco1	n	n	n	n	n	n
CCOC(=O)n1c(=O)[nH]c2ccc(Br)cc21	n	n	n	n	n	n
O=C(c1cccc(S(=O)(=O)N2CCCC2)c1)N1CCN(c2ccccc2F)CC1	n	n	n	n	n	n
COc1ccc(CC(=O)Nc2ccccc2C(=O)N2CCCC2)cc1	n	n	n	n	n	n
Cc1ccc(-c2nc3c(Cl)cc(Cl)cc3c(=O)n2O)cc1	n	112	n	n	n	n
CC(C)(C)C(=O)NC(=S)NNC(=O)c1ccc(-c2ccccc2)cc1	n	277	n	n	n	n
O=C(CSc1ccccn1)N1CCN(C(=O)CSc2ccccn2)CC1	n	n	n	n	n	n
COc1ccc(CNCCc2ccc(Cl)cc2)cc1OCc1ccccc1	n	47	n	-6.4	n	n
CNC[C@H](Cc1ccccc1)NC[C@@H](Cc1cccc2ccccc12)NCCc1ccc(C)cc1	n	173	n	-10	n	n
CCCCOc1ccc(N(CC(=O)NCc2ccccc2)C(=O)c2csnn2)cc1	n	n	n	n	n	n
COc1cc(CNC(C)c2ccccc2)cc(Br)c1OCc1ccccc1 (configuration not stated)	n	n	n	n	n	n
NC(=O)c1ccc(NC(=O)COC(=O)C2(c3cccc(F)c3)CCCC2)cc1	n	n	n	n	n	n
COc1ccccc1OCC(=O)Nc1ccc(Cl)cc1	n	n	n	n	n	-7
CC(NCC(O)COCCC12CC3CC(CC(C3)C1)C2)c1ccccc1 (configuration not stated)	n	83	n	-12	n	n
COc1cc2c(cc1OC)CN(Cc1cc(=O)n3c(-c4ccccc4)csc3n1)CC2	n	122	n	n	n	n
COc1ccc(Cl)cc1NC(=O)CN(C)C(=O)Cc1ccsc1	n	n	n	n	n	n
COc1cccc(N(CC(=O)NCC2CCCO2)C(=O)CCC(=O)Nc2nccs2)c1 (configuration not stated)	n	n	n	n	n	n
Cc1cc(N2CCOCC2)nc2cc(O)ccc12	n	n	n	n	n	n
COc1ccc(-n2cc(CNCCc3ncc(C)[nH]3)c(-c3ccccc3Cl)n2)cc1	n	148	n	-4.8	n	n
CC1CC(C)(C)NC(=S)N1CCC(=O)N1CCc2ccccc2C1 (configuration not stated)	n	n	n	n	n	n
COc1ccc2c(c1)C=C(CN1CCC(CO)(CCc3ccccc3)CC1)CO2	n	n	n	n	n	-6
CC(C)NCC(O)COc1cccc2ccccc12 (configuration not stated)	n	n	n	n	n	n
OCc1cn(-c2ccccc2)nc1-c1ccc(Br)cc1	n	n	n	n	n	n
NC(=O)C1CCN(C(=O)NC2CC(=O)N(c3ccc4c(c3)OCCO4)C2)CC1 (configuration not stated)	n	n	n	n	n	n
Cc1cccc(Nc2nc(NCc3ccco3)nc(N)c2[N+](=O)[O-])c1	n	n	n	n	n	n
O=C(O)c1cc(S(=O)(=O)Nc2ccc(OCc3ccccc3)cc2)ccc1Br	n	n	n	n	n	n
S=C(Nc1ccc(Cl)c(Cl)c1)NN1CCOCC1	n	n	n	n	n	n
O=C(NNC(=S)NC(=O)c1cccc([N+](=O)[O-])c1)c1ccc(Br)cc1	n	79	n	n	n	n
